From ChEMBL document CHEMBL4834404, “Template-Hopping Approach Leads to Potent, Selective, and Highly Soluble Bromo and Extraterminal Domain (BET) Second Bromodomain (BD2) Inhibitors” (J Med Chem, 2021)
Values after ≈ are worked out from the molar mass of the structure shown.

How the values were obtained:
[1] = biological target: Bromodomain-containing protein 4 (Homo sapiens, UniProt O60885, Y97A); experiment: Inhibition of 6His-Thr-BRD4 (1 to 477 residues) BD1 Y97A mutant (unknown origin) incubated for 30 mins by TR-FRET assay
[2] = system: Blood; experiment: Inhibition of LPS-stimulated MCP-1 production in human whole blood incubated for 24 hrs by mesoscale assay; type: functional, tissue-based
Outline: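 Sodium-heparinized human whole blood preincubated 30 min with compound (DMSO dilutions, 140× stocks) at 37 °C, 5% CO₂, then stimulated with Salmonella typhosa LPS (200 ng/mL final) for 24 h. PBS added, plates centrifuged, supernatant MCP-1 quantified by MesoScale Discovery immunoassay.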

[3] = Volume of distribution at steady state in Wistar Han rat at 1 mg/kg, iv measured upto 7 hrs by LC-MS/MS analysis; type: ADME, organism-based; details: in vivo, read-out: Vdss
Outline: (§1)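 Surgically cannulated male Wistar Han rats (femoral vein dosing, jugular vein sampling), given 1 h iv infusion at target 1 mg/kg, 0.2 mg/mL in DMSO/10% (w/v) Kleptose HPB in saline (2:98 v/v); n = 1. Serial 25 μL blood samples predose to 7 h; parent compound by LC-MS/MS (LLQ 1−2 ng/mL); non-compartmental analysis of blood concentration−time profiles.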

[4] = Oral bioavailability in Wistar Han rat at 3 mg/kg measured upto 24 hrs by LC-MS/MS analysis; type: ADME, organism-based; details: in vivo
Outline: (§2)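 Three naive male Wistar Han rats dosed by oral gavage at target 3 mg/kg, suspended in 1% (w/v) methylcellulose aq at 0.6 mg/mL. Serial 25 μL blood samples via tail vein up to 24 h; parent compound by LC-MS/MS (LLQ 1 ng/mL) against standards in control blood; non-compartmental PK analysis.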

[5] = species: Homo sapiens; experiment: Selectivity index, ratio of pIC50 of BRD4 BD1 (unknown origin) to pIC50 of BRD4 BD2 (unknown origin)
[6] = Metabolic stability in rat Hepatocyte assessed as intrinsic clearance at 0.5 uM incubated for 60 mins by LC-MS/MS analysis; type: ADME, tissue-based; details: hepatocytes, 1 h
[7] = Half life in Wistar Han rat at 1 mg/kg, iv measured upto 7 hrs by LC-MS/MS analysis; type: ADME, organism-based; details: in vivo; outline: as §1
[8] = Inhibition of LPS-induced MCP1 production in PBMC (unknown origin); type: functional, tissue-based
[9] = Solubility of compound by CLND assay; type: physicochemical
[10] = biological target: Voltage-gated inwardly rectifying potassium channel KCNH2 (Homo sapiens, UniProt Q12809); experiment: Inhibition of human ERG
[11] = AUC in Wistar Han rat at 1 mg/kg, iv measured upto 7 hrs by LC-MS/MS analysis; type: ADME, organism-based; design: route intravenous, dose 1 mg/kg, time <=7; details: in vivo; outline: as §1
[12] = Clearance in Wistar Han rat at 1 mg/kg, iv measured upto 7 hrs by LC-MS/MS analysis; type: ADME, organism-based; details: in vivo; outline: as §1
[13] = biological target: T1, Bromodomain-containing protein 2 (Homo sapiens, UniProt P25440); experiment: Inhibition of 6His-Thr-BRD2 (1 to 473 residues) BD1 domain (unknown origin) incubated for 30 mins by TR-FRET assay
[14] = Unbound clearance in Wistar Han rat at 1 mg/kg, iv measured upto 7 hrs by LC-MS/MS analysis; type: ADME, organism-based; details: in vivo
[15] = Metabolic stability in human Hepatocyte assessed as intrinsic clearance at 0.5 uM incubated for 120 mins by LC-MS/MS analysis; type: ADME, tissue-based; details: hepatocytes, 2 h
[16] = biological target: T2, Bromodomain-containing protein 3 (Homo sapiens, UniProt Q15059); experiment: Inhibition of 6His-Thr-BRD3 (1 to 435 residues) BD1 domain (unknown origin) incubated for 30 mins by TR-FRET assay
Target sequence in this assay (Q15059 whole entry, the tested form may be a part): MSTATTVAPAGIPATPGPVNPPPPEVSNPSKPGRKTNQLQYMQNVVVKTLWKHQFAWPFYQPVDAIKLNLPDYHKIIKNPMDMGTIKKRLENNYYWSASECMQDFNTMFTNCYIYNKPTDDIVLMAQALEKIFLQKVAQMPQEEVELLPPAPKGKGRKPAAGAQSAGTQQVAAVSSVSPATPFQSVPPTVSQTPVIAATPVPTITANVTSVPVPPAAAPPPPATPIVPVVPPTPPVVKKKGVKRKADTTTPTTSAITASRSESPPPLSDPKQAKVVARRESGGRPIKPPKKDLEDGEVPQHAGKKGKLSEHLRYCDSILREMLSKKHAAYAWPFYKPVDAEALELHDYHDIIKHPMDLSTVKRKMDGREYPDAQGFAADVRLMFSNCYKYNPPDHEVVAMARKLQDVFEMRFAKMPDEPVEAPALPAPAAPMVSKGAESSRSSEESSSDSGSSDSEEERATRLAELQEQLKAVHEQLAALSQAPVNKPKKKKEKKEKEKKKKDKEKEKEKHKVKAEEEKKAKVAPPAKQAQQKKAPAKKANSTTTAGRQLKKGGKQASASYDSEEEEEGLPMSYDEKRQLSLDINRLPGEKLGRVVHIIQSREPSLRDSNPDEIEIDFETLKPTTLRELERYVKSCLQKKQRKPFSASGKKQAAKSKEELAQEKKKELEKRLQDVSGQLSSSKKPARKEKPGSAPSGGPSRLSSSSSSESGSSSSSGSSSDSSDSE

[17] = biological target: Bromodomain-containing protein 4 (Homo sapiens, UniProt O60885, Y390A); experiment: Inhibition of 6His-Thr-BRD4 (1 to 477 residues) BD2 domain Y390A mutant (unknown origin) incubated for 30 mins by TR-FRET assay
[18] = Fraction unbound in Wistar Han rat at 1 mg/kg, iv measured upto 4 hrs by LC-MS/MS analysis; type: ADME, organism-based
Outline: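 Control Wistar Han rat blood dialyzed against PBS by rapid equilibrium dialysis, 4 h at 37 °C, compound at 200 and 1000 ng/mL; matrix-matched aliquots analysed by LC-MS/MS; unbound fraction from buffer/blood peak area ratios, mean of the two concentrations.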

[19] = biological target: T3, Bromodomain testis-specific protein (Homo sapiens, UniProt Q58F21); experiment: Inhibition of 6His-FLAG-Tev-BRDT (1 to 397 residues) BD1 domain (unknown origin) incubated for 30 mins by TR-FRET assay
[20] = biological target: T2, Bromodomain-containing protein 3; experiment: Inhibition of 6His-Thr-BRD3 (1 to 435 residues) BD2 domain Y348A or Y73A mutant (unknown origin) incubated for 30 mins by TR-FRET assay
Target sequence in this assay (Q15059 2-726 limits assumed): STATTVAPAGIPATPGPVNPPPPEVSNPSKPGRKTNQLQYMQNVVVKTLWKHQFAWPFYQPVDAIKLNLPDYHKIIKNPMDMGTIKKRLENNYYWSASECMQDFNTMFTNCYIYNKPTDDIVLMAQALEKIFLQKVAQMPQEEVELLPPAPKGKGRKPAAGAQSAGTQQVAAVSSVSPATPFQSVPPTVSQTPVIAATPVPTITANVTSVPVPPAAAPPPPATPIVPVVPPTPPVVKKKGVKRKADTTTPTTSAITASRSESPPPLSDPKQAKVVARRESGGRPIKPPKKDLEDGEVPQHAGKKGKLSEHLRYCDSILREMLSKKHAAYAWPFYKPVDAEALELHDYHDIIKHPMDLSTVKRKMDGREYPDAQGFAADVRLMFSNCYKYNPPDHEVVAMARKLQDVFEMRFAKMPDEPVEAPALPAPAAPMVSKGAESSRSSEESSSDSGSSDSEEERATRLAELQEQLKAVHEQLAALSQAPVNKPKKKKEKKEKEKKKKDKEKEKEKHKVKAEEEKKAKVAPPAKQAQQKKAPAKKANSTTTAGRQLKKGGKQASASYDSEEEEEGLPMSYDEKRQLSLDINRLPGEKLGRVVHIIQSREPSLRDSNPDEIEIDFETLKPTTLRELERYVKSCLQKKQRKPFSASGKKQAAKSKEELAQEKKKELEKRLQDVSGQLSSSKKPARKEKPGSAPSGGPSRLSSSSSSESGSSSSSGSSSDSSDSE

[21] = Dose normalized AUC in Wistar Han rat at 3 mg/kg, po measured upto 24 hrs by LC-MS/MS analysis; type: ADME, organism-based; details: in vivo; outline: as §2
[22] = biological target: Albumin (Homo sapiens, UniProt P02768); experiment: Binding affinity to human serum albumin; type: ADME; details: isolated protein
Outline: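 Chromatographic binding on chemically bonded HSA column (50 × 3 mm), 1.8 mL/min; mobile phase 50 mM ammonium acetate pH 7.4 with 2-propanol gradient (0−30% over 3 min, hold to 6 min, back to 0%); gradient retention time recorded.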

[23] = biological target: T1, Bromodomain-containing protein 2; experiment: Inhibition of 6His-Thr-BRD2 (1 to 473 residues) BD2 domain Y386A or Y113A mutant (unknown origin) incubated for 30 mins by TR-FRET assay
[24] = Permeability of compound; type: ADME; details: not told; read-out: permeability
[25] = biological target: T3, Bromodomain testis-specific protein; experiment: Inhibition of 6His-FLAG-Tev-BRDT (1 to 397 residues) BD2 domain Y309A or Y66A mutant (unknown origin) incubated for 30 mins by TR-FRET assay

T1 sequence (P25440 whole entry, the tested form may be a part): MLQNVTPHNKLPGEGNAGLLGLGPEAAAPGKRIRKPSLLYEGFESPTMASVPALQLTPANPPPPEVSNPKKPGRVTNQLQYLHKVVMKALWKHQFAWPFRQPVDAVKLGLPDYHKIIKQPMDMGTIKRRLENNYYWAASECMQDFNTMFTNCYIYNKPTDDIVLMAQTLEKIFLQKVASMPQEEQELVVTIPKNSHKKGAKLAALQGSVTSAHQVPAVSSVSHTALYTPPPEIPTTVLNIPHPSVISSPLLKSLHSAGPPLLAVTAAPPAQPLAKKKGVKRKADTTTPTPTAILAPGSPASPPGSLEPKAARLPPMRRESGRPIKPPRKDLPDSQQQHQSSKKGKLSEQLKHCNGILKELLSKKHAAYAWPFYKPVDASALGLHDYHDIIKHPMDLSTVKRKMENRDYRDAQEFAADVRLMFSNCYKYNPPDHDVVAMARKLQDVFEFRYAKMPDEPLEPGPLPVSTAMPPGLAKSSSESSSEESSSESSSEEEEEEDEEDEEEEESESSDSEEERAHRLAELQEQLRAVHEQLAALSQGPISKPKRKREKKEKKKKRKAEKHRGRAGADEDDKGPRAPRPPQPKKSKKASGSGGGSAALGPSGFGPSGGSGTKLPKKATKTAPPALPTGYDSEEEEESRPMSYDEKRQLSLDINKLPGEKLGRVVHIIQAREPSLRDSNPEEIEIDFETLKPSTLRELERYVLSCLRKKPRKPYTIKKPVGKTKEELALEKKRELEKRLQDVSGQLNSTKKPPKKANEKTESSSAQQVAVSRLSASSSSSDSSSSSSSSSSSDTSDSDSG
Sequence of Albumin (P02768 whole entry): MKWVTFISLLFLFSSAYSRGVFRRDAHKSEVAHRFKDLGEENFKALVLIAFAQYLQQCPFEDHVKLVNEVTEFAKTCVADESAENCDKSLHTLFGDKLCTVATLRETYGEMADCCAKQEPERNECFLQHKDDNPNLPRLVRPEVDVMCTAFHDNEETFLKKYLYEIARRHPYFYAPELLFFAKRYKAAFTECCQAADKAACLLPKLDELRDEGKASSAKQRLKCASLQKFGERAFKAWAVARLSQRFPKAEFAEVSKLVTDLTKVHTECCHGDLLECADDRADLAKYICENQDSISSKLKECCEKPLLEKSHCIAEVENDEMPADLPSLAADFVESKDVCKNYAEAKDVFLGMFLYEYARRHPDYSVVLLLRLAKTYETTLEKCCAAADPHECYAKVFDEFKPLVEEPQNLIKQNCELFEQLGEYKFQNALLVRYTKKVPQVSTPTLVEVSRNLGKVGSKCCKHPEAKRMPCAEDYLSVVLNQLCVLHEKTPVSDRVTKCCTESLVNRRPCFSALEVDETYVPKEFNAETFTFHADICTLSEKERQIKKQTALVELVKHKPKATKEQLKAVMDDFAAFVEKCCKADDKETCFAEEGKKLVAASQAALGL
Sequence of Voltage-gated inwardly rectifying potassium channel KCNH2 (Q12809 whole entry): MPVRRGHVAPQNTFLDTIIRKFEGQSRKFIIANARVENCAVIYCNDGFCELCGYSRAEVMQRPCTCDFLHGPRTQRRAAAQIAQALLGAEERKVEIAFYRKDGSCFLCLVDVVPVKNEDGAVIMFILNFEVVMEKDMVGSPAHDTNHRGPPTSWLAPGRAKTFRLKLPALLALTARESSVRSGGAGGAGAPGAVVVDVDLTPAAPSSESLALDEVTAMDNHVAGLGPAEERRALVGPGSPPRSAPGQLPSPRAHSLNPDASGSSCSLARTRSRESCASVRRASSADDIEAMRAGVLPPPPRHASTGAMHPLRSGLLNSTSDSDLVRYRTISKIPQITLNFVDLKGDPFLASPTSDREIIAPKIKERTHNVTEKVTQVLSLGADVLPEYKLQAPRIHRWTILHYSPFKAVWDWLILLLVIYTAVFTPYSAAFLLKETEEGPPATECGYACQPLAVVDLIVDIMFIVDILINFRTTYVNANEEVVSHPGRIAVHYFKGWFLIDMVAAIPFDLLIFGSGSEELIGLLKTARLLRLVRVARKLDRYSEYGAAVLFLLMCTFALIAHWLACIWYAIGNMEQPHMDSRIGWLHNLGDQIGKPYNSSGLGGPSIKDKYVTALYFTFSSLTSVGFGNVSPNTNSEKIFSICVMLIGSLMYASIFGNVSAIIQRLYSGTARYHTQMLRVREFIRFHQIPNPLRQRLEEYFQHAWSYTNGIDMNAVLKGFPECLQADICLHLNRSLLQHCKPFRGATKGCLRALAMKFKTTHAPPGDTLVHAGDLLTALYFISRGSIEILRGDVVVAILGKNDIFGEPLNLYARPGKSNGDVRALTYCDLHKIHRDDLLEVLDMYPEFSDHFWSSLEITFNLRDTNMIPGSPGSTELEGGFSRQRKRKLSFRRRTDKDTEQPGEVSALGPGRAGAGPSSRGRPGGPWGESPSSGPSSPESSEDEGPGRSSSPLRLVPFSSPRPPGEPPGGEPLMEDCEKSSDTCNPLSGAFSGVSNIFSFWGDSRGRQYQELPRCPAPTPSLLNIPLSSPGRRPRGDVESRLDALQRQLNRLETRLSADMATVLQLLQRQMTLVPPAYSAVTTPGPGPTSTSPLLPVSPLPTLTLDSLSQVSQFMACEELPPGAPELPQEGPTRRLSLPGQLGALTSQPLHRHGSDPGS

IC50 [1] [µM]	IC50 [2] [µM]	Vd [3] [L/kg]	bioavailability [4] [%]	Ratio pIC50 [5]	CLH [6] [mL/min/g]	half-life [7] [min]	IC50 [8] [µM]	solubility kinetic [9] [µg/mL]	AUC at 7 h [11] [ng·h/mL]	clearance [12] [mL/min/kg]	IC50 [13] [µM]	CL free [14] [mL/min/kg]	CLH [15] [mL/min/g]	IC50 [16] [µM]	IC50 [17] [µM]	pIC50 [20]	AUC/dose [21] [kg·min/L]	Activity [22] [%]	Compound	IC50 [10] [µM]	other results
50.1	2.51	0.7	59	200	1.09	27	0.251	≥ 137	873	19	> 50.1	102	1.18	> 50.1	0.251	6.5	30	84	CCNC(=O)c1ccc(OCc2cccc(C)n2)c(-c2cn(C)nn2)c1	> 50.1	fraction unbound at 4 h [18]: 0.19; IC50 [19]: > 50.1 µM; pIC50 [23]: 5.8; Papp [24]: 47 ×10⁻⁶ cm/s; pIC50 [25]: 6.4
5.01	0.398	1.8	32	100	< 0.8	99	0.0158	145 (≈ 399 µM)	1180	14	39.8	19	< 0.45	12.6	0.0501	7.1	23	84	C[C@H](Oc1ccc(C(=O)NC2CC2)cc1-c1cn(C)nn1)c1ccccn1	39.8	fraction unbound at 4 h [18]: 0.76; pIC50 [23]: 6.6; Papp [24]: 15 ×10⁻⁶ cm/s
10	0.398	1.1	31	315	1.98	52.2	0.0251	≥ 148	778	21	25.1	205	< 0.45	31.6	0.0316	7.5	15	90	CCNC(=O)c1cc(Cc2cccc3[nH]ccc23)nc(-c2cn(C)nn2)c1	31.6	IC50 [19]: 25.1 µM; pIC50 [23]: 7.3; Papp [24]: 30 ×10⁻⁶ cm/s; pIC50 [25]: 7.3
